Source: ChEMBL document CHEMBL1773023, “Potent and selective phosphopeptide mimetic prodrugs targeted to the Src homology 2 (SH2) domain of signal transducer and activator of transcription 3” (J Med Chem, 2011)
pIC50: −log10 of the molar value. The source made the active and inactive calls. The rule behind the calls is not given here.

Key:
[1] = target: T1, Signal transducer and activator of transcription 3 (Homo sapiens, UniProt P40763); assay: Inhibition of SH2 domain of Stat3 constitutive phosphorylation at Tyr705 in human MDA-MB-468 cells at 5 uM after 30 mins by Western blotting; format: cell-based
T1 sequence (P40763 whole entry, the tested form may be a part): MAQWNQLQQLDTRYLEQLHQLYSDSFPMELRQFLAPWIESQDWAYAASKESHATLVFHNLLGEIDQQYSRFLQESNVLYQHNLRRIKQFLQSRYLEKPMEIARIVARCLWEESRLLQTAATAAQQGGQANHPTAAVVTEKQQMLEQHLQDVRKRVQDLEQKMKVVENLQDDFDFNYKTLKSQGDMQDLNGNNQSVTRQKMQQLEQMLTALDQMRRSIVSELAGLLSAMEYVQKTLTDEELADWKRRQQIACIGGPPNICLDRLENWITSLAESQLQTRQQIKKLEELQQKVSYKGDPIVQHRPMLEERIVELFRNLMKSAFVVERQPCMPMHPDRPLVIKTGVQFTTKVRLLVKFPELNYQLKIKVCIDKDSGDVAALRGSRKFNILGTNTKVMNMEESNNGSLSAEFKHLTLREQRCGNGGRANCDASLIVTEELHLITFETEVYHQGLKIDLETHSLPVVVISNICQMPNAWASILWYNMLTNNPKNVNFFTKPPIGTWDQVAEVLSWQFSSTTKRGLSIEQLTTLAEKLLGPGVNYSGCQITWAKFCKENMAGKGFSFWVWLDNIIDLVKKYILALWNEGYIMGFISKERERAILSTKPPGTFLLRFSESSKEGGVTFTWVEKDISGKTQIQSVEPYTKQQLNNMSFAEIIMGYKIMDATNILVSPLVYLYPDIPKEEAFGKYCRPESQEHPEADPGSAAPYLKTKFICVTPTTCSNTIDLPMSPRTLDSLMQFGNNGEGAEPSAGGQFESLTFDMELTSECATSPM
In short: (§1)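 MDA-MB-468 cells given a single 5 μM prodrug dose and harvested at set times; pTyr705 and total Stat3 by Western blot of 12 μg lysate protein on 8% SDS-PAGE.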

[2] = target: T1, Signal transducer and activator of transcription 3; assay: Inhibition of SH2 domain of Stat3 constitutive phosphorylation at Tyr705 in human MDA-MB-468 cells at 5 uM after 4 hrs by Western blotting; format: cell-based; in short: as §1
[3] = target: T1, Signal transducer and activator of transcription 3; assay: Inhibition of SH2 domain of Stat3 constitutive phosphorylation at Tyr705 in human MDA-MB-468 cells at 5 uM after 8 hrs by Western blotting; format: cell-based; in short: as §1
[4] = target: T1, Signal transducer and activator of transcription 3; assay: Inhibition of SH2 domain of Stat3 in human MDA-MB-468 cells assessed as reduction of phosphorylated Stat3 level in cell nucleus at 5 uM after 2 hrs by fluorescence immunohistochemical analysis; format: cell-based
In short: (§2)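 MDA-MB-468 cells on slides treated with 5 μM prodrug or DMSO for 2 h, fixed in 4% paraformaldehyde, permeabilized with 0.5% Triton X-100, blocked in 3% BSA, stained with anti-pTyr705 Stat3 and Alexa Fluor 594 secondary; confocal imaging at fixed microscope settings.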

[5] = target: T1, Signal transducer and activator of transcription 3; assay: Inhibition of SH2 domain of Stat3 constitutive phosphorylation at Tyr705 in human MDA-MB-468 cells at 5 uM after 2 hrs by fluorescence immunohistochemical analysis; format: cell-based; in short: as §2
[6] = target: T1, Signal transducer and activator of transcription 3; assay: Inhibition of EGF-induced SH2 domain of Stat3 phosphorylation at Tyr705 in human MDA-MB-468 cells at 5 uM treated 1.5 hrs before EGF challenge measured after 30 mins by Western blotting; format: cell-based
In short: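 MDA-MB-468 cells pretreated 1.5 h with prodrug (5 μM), then EGF 100 ng/mL for 30 min; lysates split onto three PVDF blots probed for phospho/total Stat3, pSer473/total Akt, and phospho/total Stat5.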

[7] = target: T2, Signal transducer and activator of transcription 1-alpha/beta (Homo sapiens) (UniProt P42224); assay: Inhibition of IFN-gamma-induced Stat1 phosphorylation at Tyr701 in human MDA-MB-468 cells treated 1.5 hrs before IFN-gamma challenge measured after 30 mins by Western blotting; format: cell-based
T2 sequence (whole entry): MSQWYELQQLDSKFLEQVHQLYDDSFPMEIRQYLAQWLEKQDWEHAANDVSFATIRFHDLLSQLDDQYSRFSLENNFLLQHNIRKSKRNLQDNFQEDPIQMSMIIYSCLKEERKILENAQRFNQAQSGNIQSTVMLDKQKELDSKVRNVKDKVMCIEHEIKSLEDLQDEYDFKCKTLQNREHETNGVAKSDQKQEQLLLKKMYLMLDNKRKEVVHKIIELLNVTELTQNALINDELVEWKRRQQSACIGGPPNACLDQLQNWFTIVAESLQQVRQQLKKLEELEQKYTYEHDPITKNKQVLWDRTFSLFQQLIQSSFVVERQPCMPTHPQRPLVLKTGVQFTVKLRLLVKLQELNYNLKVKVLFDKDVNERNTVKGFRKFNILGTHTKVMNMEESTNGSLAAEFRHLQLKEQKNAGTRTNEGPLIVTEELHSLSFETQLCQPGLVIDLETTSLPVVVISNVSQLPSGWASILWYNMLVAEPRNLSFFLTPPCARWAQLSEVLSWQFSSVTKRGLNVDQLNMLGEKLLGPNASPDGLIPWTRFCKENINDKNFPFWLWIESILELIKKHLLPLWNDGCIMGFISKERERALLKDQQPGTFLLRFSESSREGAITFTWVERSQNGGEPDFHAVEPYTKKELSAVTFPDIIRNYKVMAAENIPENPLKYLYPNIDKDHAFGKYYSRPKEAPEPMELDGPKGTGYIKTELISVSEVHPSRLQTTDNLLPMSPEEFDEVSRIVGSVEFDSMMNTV
In short: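 MDA-MB-468 cells exposed to rising prodrug concentrations for 1.5 h, then interferon γ 25 ng/mL for 30 min; Western blot for pTyr701 and total Stat1.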

[8] = system: MDA-MB-468; assay: Selectivity ratio of inhibition of IFNgamma-induced Stat1 phosphorylation at Tyr701 to inhibition of EGF-induced SH2 domain of Stat3 phosphorylation at Tyr705 in human MDA-MB-468 cells; format: cell-based
[9] = system: MDA-MB-468; assay: Decrease of cyclin D1 gene expression in human MDA-MB-468 cells at 5 uM; format: functional, cell-based
[10] = system: MDA-MB-468; assay: Decrease of Bcl-xl gene expression in human MDA-MB-468 cells at 5 uM; format: functional, cell-based
[11] = target: T1, Signal transducer and activator of transcription 3; assay: Inhibition of SH2 domain of Stat3 phosphorylation at Tyr705 in human HCC-827 cells at 5 uM after 10 mins by Western blotting; format: cell-based
In short: (§3)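 HCC-827 NSCLC cells treated with 5 μM prodrug and sampled over a time course from 10 min to 24 h; pStat3 by Western blot.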

[12] = target: T1, Signal transducer and activator of transcription 3; assay: Inhibition of SH2 domain of Stat3 phosphorylation at Tyr705 in human HCC-827 cells at 5 uM after 24 hrs by Western blotting; format: cell-based; in short: as §3
[13] = Cytotoxicity against human NCI-H528 cells assessed as cell growth inhibition at 5 to 10 uM after 72 hrs by MTT assay; format: functional
In short: (§4)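 Cell lines with constitutive Stat3 phosphorylation (melanoma, NSCLC) exposed to prodrug at 5–10 μM. Percent growth inhibition recorded.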

[14] = Cytotoxicity against human SKOV3ip cells after 72 hrs by SRB assay; format: functional, cell-based; conditions: SKOV3-ip
In short: (§5)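 Cancer cell lines (MCF-7, SKOV3-ip, HCC-827) dosed daily with prodrug for three days; viability by SRB assay.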

[15] = Cytotoxicity against human HCC827 cells after 72 hrs by SRB assay; format: functional, cell-based; conditions: HCC827, 72 h; in short: as §5
[16] = system: MeWo; assay: Cytotoxicity against human MeWo cells assessed as cell growth inhibition at 5 to 10 uM after 72 hrs by MTT assay; format: functional; in short: as §4
[17] = Cytotoxicity against human NCI-H1819 cells assessed as cell growth inhibition at 5 to 10 uM after 72 hrs by MTT assay; format: functional; in short: as §4
[18] = system: A549; assay: Cytotoxicity against human A549 cells assessed as cell growth inhibition at 5 to 10 uM after 72 hrs by MTT assay; format: functional; in short: as §4
[19] = system: NCI-H520; assay: Cytotoxicity against human NCI-H520 cells assessed as cell growth inhibition at 5 to 10 uM after 72 hrs by MTT assay; format: functional; in short: as §4
[20] = target: T1, Signal transducer and activator of transcription 3; assay: Inhibition of SH2 domain of Stat3 phosphorylation at Tyr705 in human SKOV3-ip cells up to 10 uM by Western blotting
[21] = target: Focal adhesion kinase 1 (Homo sapiens) (UniProt Q05397); assay: Inhibition of constitutive FAK phosphorylation at Tyr861 in human MDA-MB-468 cells at 5 uM measured after 2 hrs by Western blotting
Sequence of Focal adhesion kinase 1 (Homo sapiens) (Q05397 2-1052 limits assumed): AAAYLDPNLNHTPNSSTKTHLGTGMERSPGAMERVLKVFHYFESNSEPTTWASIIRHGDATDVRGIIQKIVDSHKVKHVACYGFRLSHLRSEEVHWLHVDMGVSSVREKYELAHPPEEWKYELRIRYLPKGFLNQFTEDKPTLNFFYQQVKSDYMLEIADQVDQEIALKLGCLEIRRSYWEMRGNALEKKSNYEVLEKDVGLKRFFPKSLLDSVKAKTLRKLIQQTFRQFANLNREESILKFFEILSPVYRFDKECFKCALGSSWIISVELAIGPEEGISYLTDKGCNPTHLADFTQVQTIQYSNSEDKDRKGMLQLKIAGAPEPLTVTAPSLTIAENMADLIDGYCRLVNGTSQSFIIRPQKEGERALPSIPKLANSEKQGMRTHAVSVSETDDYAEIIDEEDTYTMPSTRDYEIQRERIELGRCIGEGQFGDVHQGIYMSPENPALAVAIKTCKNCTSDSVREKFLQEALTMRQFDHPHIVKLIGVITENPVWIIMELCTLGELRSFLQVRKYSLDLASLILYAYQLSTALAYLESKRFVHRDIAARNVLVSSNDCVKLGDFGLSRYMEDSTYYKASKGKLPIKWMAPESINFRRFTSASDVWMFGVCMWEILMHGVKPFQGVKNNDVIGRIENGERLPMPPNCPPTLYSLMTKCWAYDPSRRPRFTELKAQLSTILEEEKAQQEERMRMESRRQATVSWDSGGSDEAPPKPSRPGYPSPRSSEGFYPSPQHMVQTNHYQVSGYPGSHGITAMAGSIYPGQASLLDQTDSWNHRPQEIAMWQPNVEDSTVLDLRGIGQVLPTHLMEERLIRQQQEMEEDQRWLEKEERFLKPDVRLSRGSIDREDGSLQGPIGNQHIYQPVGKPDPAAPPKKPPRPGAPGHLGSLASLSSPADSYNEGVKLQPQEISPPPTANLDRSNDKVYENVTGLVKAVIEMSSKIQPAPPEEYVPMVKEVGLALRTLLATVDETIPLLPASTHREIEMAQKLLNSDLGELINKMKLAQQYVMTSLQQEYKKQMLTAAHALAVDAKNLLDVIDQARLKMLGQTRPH

[22] = target: T1, Signal transducer and activator of transcription 3; assay: Inhibition of constitutive SH2 domain of Stat3 phosphorylation at Tyr705 in human SKOV3-ip cells at 1 uM measured after 2 hrs by Western blotting

Structure (SMILES): C/C(=C\C(=O)N[C@H]1CCc2cccc3c2N(C1=O)[C@H](C(=O)N[C@H](C)CCC(N)=O)C3)c1ccc(C(F)(F)P(=O)(OCOC(=O)C(C)(C)C)OCOC(=O)C(C)(C)C)cc1
- inhibition [1]: Active
- inhibition [2]: Active
- inhibition [3]: Active
- inhibition [4]: Active
- inhibition [5]: Active
- inhibition [6]: Active
- inhibition [7]: Dose-dependent effect
- Ratio [8]: 10
- Activity [9]: inactive
- Activity [10]: inactive
- inhibition [11]: Active
- inhibition [12]: Active
- growth inhibition (GI) [13]: <20%
- pIC50 [14]: < 4.52
- pIC50 [15]: < 4.52
- growth inhibition (GI) [16]: <20%
- growth inhibition (GI) [17]: <20%
- growth inhibition (GI) [18]: <20%
- growth inhibition (GI) [19]: <20%
- inhibition [20]: Active
- inhibition [21]: inactive
- inhibition [22]: Active
